# Results from article PMC8992017 (Journal of medicinal chemistry, 2019).
# Legend:
# [1] = test system: NF-κB; test: NF-κB activation in THP1-Blue NF-κB reporter cells; assay type: cell-based; details: compound 1 + LPS, raw value used for normalization, mean ± SEM
# How it was run: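 THP1-Blue NF-κB cells at 10^5/well in RPMI with 10% FBS, pen/strep and Normocin. Test compound (1 mM DMSO stock) was diluted into LPS medium, giving final 5 μM compound ([…]), with LPS co-added. After 20 h, supernatant SEAP was measured colorimetrically with QuantiBlue at 630 nm. Two-point normalized: reference sulfonamide + LPS = 200%, LPS alone = 100%; mean ± SEM.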
# [2] = test system: NF-κB; details: compound alone, without LPS; cited from earlier work
# [3] = test system: C57BL/6 (wild-type, WT) mice; assay type: in vivo
# How it was run: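 Female/male not stated; C57BL/6 wild-type mice aged 7–9 weeks, 8 per group. Test compound mixed with ovalbumin (20 μg/animal) and MPLA and injected into the gastrocnemius muscle on days 0 and 21. Mice then bled, and serum OVA-specific IgG titres measured by ELISA. Data given as mean ± SEM.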
# [4] = test system: ISRE; details: compound alone, without IFN-α; cited from earlier work
# [5] = test system: ISRE; test: ISRE activity in ISRE-bla THP-1 reporter cells; assay type: cell-based; details: compound 1 + IFN-α, raw value used for normalization, mean ± SEM
# How it was run: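 ISRE-bla THP-1 cells at 5×10^4/well in RPMI with 10% dialyzed FBS, 0.1 mM non-essential amino acids, 1 mM pyruvate and pen/strep. Test compound (1 mM DMSO stock) was diluted in IFN-α medium, giving final 5 μM compound ([…]) and final 100 U/mL IFN-α. Incubation 16 h, then CCF4-AM FRET substrate 3 h at RT in the dark. Excitation 405 nm; background-subtracted 465/535 nm emission ratio. Two-point normalized: reference sulfonamide + IFN-α = 200%, IFN-α alone = 100%; mean ± SEM.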
smiles,measurement,setting,value
"CCOc1ccc(S(=O)(=O)Nc2cc(OC)c(Cl)cc2OC)cc1 [Compound 1, N-(4-chloro-2,5-dimethoxyphenyl)-4-ethoxybenzenesulfonamide]",mean SEAP response in NF-κB assay,[1],3.44 ± 0.08 µg/mL
same,NF-κB activity when tested alone (in words),[2],did not possess any NF-κB or ISRE activity
same,"systemic toxicity, as indicated by behavior change or weight loss (in words)","[3]; mice co-immunized with MPLA, ovalbumin and compound",without demonstrable systemic toxicity
same,OVA-specific IgG antibody titers versus MPLA alone (in words),"[3]; mice, n=8 per group, intramuscular, ovalbumin 20 μg/animal + MPLA + compound, days 0 and 21",statistically significant increases
same,ISRE activity when tested alone (in words),[4],did not possess any NF-κB or ISRE activity
same,mean emission ratio in ISRE assay,[5],1.88 ± 0.04 µg/mL
